From PMC6360136 (Investigational new drugs, 2018)

What was measured:
[1] = Tissue distribution and pharmacokinetic study; assay type: in vivo; conditions: single 1 mg/kg, NSG mice
Summary of the method: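 Female NSG mice (4–10 weeks) received a single 1 mg/kg dose, either i.v. in 10% EtOH/5% Tween-80/85% saline or i.p. in DMSO; 3 mice per time point. Plasma and tissues were collected at 10 min and 1, 3, 8, 24 and 48 h. Tissues were homogenised in PBS, proteins precipitated in acetonitrile/methanol with harmine internal standard, and samples quantified by positive-ESI MRM LC-MS/MS against matrix calibration curves. PK parameters came from noncompartmental analysis.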

[2] = test system: RTKs (EGFR, Met, IGF-1Rβ) in PANC-1 and EC46 cells; experiment: Immunoblot analysis of receptor tyrosine kinases; assay type: cell-based, human; conditions: 24 h
Summary of the method: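 PANC-1 and EC46 cells were seeded at 200,000/well and attached overnight. Medium was renewed with the test compound or EtOH control added. Whole-cell lysates were taken at 24 h in phosphatase-safe buffer and protein was quantified by BCA. Equal protein was resolved on 4–12% SDS-PAGE and transferred to PVDF. Blots were probed for EGFR, Met, IGF-1Rβ and β-actin, with chemiluminescent detection.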

[3] = test system: orthotopic pancreatic PDX tumor; experiment: TUNEL staining of PDX tumors; assay type: in vivo, NSG mice; conditions: PDX tumors at euthanasia, 0.25 mg/kg i.p. every other day, vs vehicle
Summary of the method: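 Orthotopic PDX mice received test compound 0.25 mg/kg i.p. or DMSO every other day. At endpoint, tumours were formalin-fixed and paraffin-embedded, and 5 micron sections were cut. Sections were stained for Ki-67 (proliferation) or by TUNEL (apoptosis). Ki-67 was scored as the average number of positive cells per high-power field by image analysis.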

## CC[C@H](C)[C@@H]1C(=O)N2CCC[C@@H]2C(=O)O[C@H](C(C)(C)C)C[C@@H](C)C[C@@H](O)C(C)(C)C2=N[C@H](CCC(=O)N[C@@H](Cc3ccc(OC)cc3)C(=O)N(C)[C@@H](C)C(=O)N1C)CS2 [Apra S10, apratoxin S10]
[1]; Brain, IP
  AUC (area under the concentration-time curve to infinity): 3067 ng·h/mL
  AUCt (area under the concentration-time curve): 727 ng·h/mL
  CL/F (clearance): 5.43 mL/min/kg
  Cmax (peak concentration): 18 ng/mL
  Ke (elimination rate constant): 0.006 h⁻¹
  MRT (mean residence time): 170.68 h
  Tmax (time to peak concentration): 0.17 h
  Vz/F (volume of distribution): 55.015 L/kg
  t1/2 (half-life): 116.95 h
[1]; Brain, IV
  AUC (area under the concentration-time curve to infinity): 2442 ng·h/mL
  AUCt (area under the concentration-time curve): 874 ng·h/mL
  CL/F (clearance): 6.82 mL/min/kg
  Cmax (peak concentration): 63 ng/mL
  Ke (elimination rate constant): 0.009 h⁻¹
  MRT (mean residence time): 110.88 h
  Tmax (time to peak concentration): 0.17 h
  Vz/F (volume of distribution): 46.571 L/kg
  t1/2 (half-life): 78.84 h
[1]; Kidney, IP
  AUC (area under the concentration-time curve to infinity): 5559 ng·h/mL
  AUCt (area under the concentration-time curve): 4508 ng·h/mL
  CL/F (clearance): 3 mL/min/kg
  Cmax (peak concentration): 403 ng/mL
  Ke (elimination rate constant): 0.036 h⁻¹
  MRT (mean residence time): 25.57 h
  Tmax (time to peak concentration): 1.00 h
  Vz/F (volume of distribution): 5.02 L/kg
  t1/2 (half-life): 19.34 h
[1]; Kidney, IV
  AUC (area under the concentration-time curve to infinity): 3345 ng·h/mL
  AUCt (area under the concentration-time curve): 3285 ng·h/mL
  CL/F (clearance): 4.98 mL/min/kg
  Cmax (peak concentration): 753 ng/mL
  Ke (elimination rate constant): 0.077 h⁻¹
  MRT (mean residence time): 9.34 h
  Tmax (time to peak concentration): 0.17 h
  Vz/F (volume of distribution): 3.892 L/kg
  t1/2 (half-life): 9.03 h
[1]; Liver, IP
  AUC (area under the concentration-time curve to infinity): 7951 ng·h/mL
  AUCt (area under the concentration-time curve): 7485 ng·h/mL
  CL/F (clearance): 2.1 mL/min/kg
  Cmax (peak concentration): 945 ng/mL
  Ke (elimination rate constant): 0.067 h⁻¹
  MRT (mean residence time): 12.77 h
  Tmax (time to peak concentration): 0.17 h
  Vz/F (volume of distribution): 1.865 L/kg
  t1/2 (half-life): 10.28 h
[1]; Liver, IV
  AUC (area under the concentration-time curve to infinity): 6560 ng·h/mL
  AUCt (area under the concentration-time curve): 6095 ng·h/mL
  CL/F (clearance): 2.53 mL/min/kg
  Cmax (peak concentration): 1127 ng/mL
  Ke (elimination rate constant): 0.056 h⁻¹
  MRT (mean residence time): 14.08 h
  Tmax (time to peak concentration): 0.17 h
  Vz/F (volume of distribution): 2.741 L/kg
  t1/2 (half-life): 12.46 h
[1]; Lung, IP
  AUC (area under the concentration-time curve to infinity): 3310 ng·h/mL
  AUCt (area under the concentration-time curve): 2321 ng·h/mL
  CL/F (clearance): 5.03 mL/min/kg
  Cmax (peak concentration): 210 ng/mL
  Ke (elimination rate constant): 0.023 h⁻¹
  MRT (mean residence time): 38.38 h
  Tmax (time to peak concentration): 0.17 h
  Vz/F (volume of distribution): 13.044 L/kg
  t1/2 (half-life): 29.93 h
[1]; Lung, IV
  AUC (area under the concentration-time curve to infinity): 2768 ng·h/mL
  AUCt (area under the concentration-time curve): 2273 ng·h/mL
  CL/F (clearance): 6.02 mL/min/kg
  Cmax (peak concentration): 329 ng/mL
  Ke (elimination rate constant): 0.041 h⁻¹
  MRT (mean residence time): 24.55 h
  Tmax (time to peak concentration): 0.17 h
  Vz/F (volume of distribution): 8.837 L/kg
  t1/2 (half-life): 16.95 h
[1]; Pancreas, IP
  AUC (area under the concentration-time curve to infinity): 60205 ng·h/mL
  AUCt (area under the concentration-time curve): 54532 ng·h/mL
  CL/F (clearance): 0.283 mL/min/kg
  Cmax (peak concentration): 2883 ng/mL
  Ke (elimination rate constant): 0.051 h⁻¹
  MRT (mean residence time): 17.46 h
  Tmax (time to peak concentration): 3.00 h
  Vz/F (volume of distribution): 0.323 L/kg
  t1/2 (half-life): 13.49 h
[1]; Pancreas, IV
  AUC (area under the concentration-time curve to infinity): 49289 ng·h/mL
  AUCt (area under the concentration-time curve): 45982 ng·h/mL
  CL/F (clearance): 0.333 mL/min/kg
  Cmax (peak concentration): 2348 ng/mL
  Ke (elimination rate constant): 0.059 h⁻¹
  MRT (mean residence time): 14.80 h
  Tmax (time to peak concentration): 8.00 h
  Vz/F (volume of distribution): 0.342 L/kg
  t1/2 (half-life): 11.70 h
[1]; Plasma, IP
  AUC (area under the concentration-time curve to infinity): 1292 ng·h/mL
  AUCt (area under the concentration-time curve): 1251 ng·h/mL
  CL/F (clearance): 12.9 mL/min/kg
  Cmax (peak concentration): 775 ng/mL
  Ke (elimination rate constant): 0.082 h⁻¹
  MRT (mean residence time): 6.54 h
  Tmax (time to peak concentration): 0.17 h
  Vz/F (volume of distribution): 9.49 L/kg
  t1/2 (half-life): 8.50 h
[1]; Plasma, IV
  AUC (area under the concentration-time curve to infinity): 1303 ng·h/mL
  AUCt (area under the concentration-time curve): 1287 ng·h/mL
  CL/F (clearance): 12.8 mL/min/kg
  Cmax (peak concentration): 1072 ng/mL
  Ke (elimination rate constant): 0.089 h⁻¹
  MRT (mean residence time): 4.20 h
  Tmax (time to peak concentration): 0.17 h
  Vz/F (volume of distribution): 8.616 L/kg
  t1/2 (half-life): 7.78 h
[1]; Salivary gland, IP
  AUC (area under the concentration-time curve to infinity): 19233 ng·h/mL
  AUCt (area under the concentration-time curve): 13009 ng·h/mL
  CL/F (clearance): 0.867 mL/min/kg
  Cmax (peak concentration): 556 ng/mL
  Ke (elimination rate constant): 0.024 h⁻¹
  MRT (mean residence time): 41.75 h
  Tmax (time to peak concentration): 3.00 h
  Vz/F (volume of distribution): 2.2 L/kg
  t1/2 (half-life): 29.33 h
[1]; Salivary gland, IV
  AUC (area under the concentration-time curve to infinity): 26182 ng·h/mL
  AUCt (area under the concentration-time curve): 23604 ng·h/mL
  CL/F (clearance): 0.633 mL/min/kg
  Cmax (peak concentration): 1258 ng/mL
  Ke (elimination rate constant): 0.048 h⁻¹
  MRT (mean residence time): 19.56 h
  Tmax (time to peak concentration): 1.00 h
  Vz/F (volume of distribution): 0.797 L/kg
  t1/2 (half-life): 14.46 h
[1]; Spleen, IP
  AUC (area under the concentration-time curve to infinity): 6586 ng·h/mL
  AUCt (area under the concentration-time curve): 5011 ng·h/mL
  CL/F (clearance): 2.53 mL/min/kg
  Cmax (peak concentration): 253 ng/mL
  Ke (elimination rate constant): 0.031 h⁻¹
  MRT (mean residence time): 31.38 h
  Tmax (time to peak concentration): 0.17 h
  Vz/F (volume of distribution): 4.868 L/kg
  t1/2 (half-life): 22.22 h
[1]; Spleen, IV
  AUC (area under the concentration-time curve to infinity): 6838 ng·h/mL
  AUCt (area under the concentration-time curve): 4686 ng·h/mL
  CL/F (clearance): 2.43 mL/min/kg
  Cmax (peak concentration): 195 ng/mL
  Ke (elimination rate constant): 0.027 h⁻¹
  MRT (mean residence time): 38.00 h
  Tmax (time to peak concentration): 8.00 h
  Vz/F (volume of distribution): 5.353 L/kg
  t1/2 (half-life): 25.37 h
[2]
  effect on RTKs: potently downregulated various RTKs
[3]
  number of cells undergoing apoptosis (TUNEL): no difference
